In brackets after ≈: the same amount, converted by molar mass. Activity calls are given as the source filed them. No cut-off for these calls is given here.
Columns and labels:
[1] = test system: Aspergillus fumigatus; assay: Antifungal activity against Aspergillus fumigatus ATCC 90906; format: functional, organism-based; settings: for MIC: in the assay text read “Antifungal” for “Antibacterial”
How it was run: (§1)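 Broth microdilution following modified NCCLS methods, Franzblau variant for M. intracellulare. DMSO samples serially diluted in saline and tested in duplicate. Inoculum set by 0.5 McFarland. Media: C. albicans SDB or RPMI 1640; C. neoformans SDB; A. fumigatus YM broth (MIC) or RPMI-1640 + 5% Alamar Blue (IC50); M. intracellulare 7H9/OADC + 5% Alamar Blue. Top final concentration 20 µg/mL.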

[2] = test system: Mycobacterium intracellulare; assay: Antibacterial activity against Mycobacterium intracellular ATCC 23068; format: functional, organism-based; how it was run: as §1
[3] = test system: Candida albicans; assay: Antifungal activity against Candida albicans ATCC 90028; format: functional; how it was run: as §1
[4] = test system: Vero; assay: Cytotoxicity against Vero cells; format: cell-based; settings: Chlorocebus sabaeus
How it was run: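 VERO monkey kidney […] seeded at 25,000 cells/well and grown 24 h, then exposed to compound for 48 h, highest concentration 23.8 µg/ml. Viability by neutral red uptake. IC50 from growth-inhibition curves. DMSO as vehicle control.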

[5] = test system: Cryptococcus neoformans; assay: Antifungal activity against Cryptococcus neoformans ATCC 90113; format: functional, organism-based; how it was run: as §1
[6] = test system: Plasmodium falciparum; assay: Anti-infective activity against Plasmodium falciparum W2 in erythrocytes; format: functional, organism-based
[7] = Anti-infective activity against Plasmodium falciparum D6 infected red blood cells; format: functional
[8] = test system: Leishmania donovani; assay: Antileishmanial activity against Leishmania donovani promastigotes; format: functional, organism-based
How it was run: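 L. donovani promastigotes from a 3-day culture in RPMI 1640 with 10% FCS, diluted to 5×10^5/mL. Drug dilutions made directly in the cell suspension. 48 h at 26 °C. Growth measured by Alamar Blue fluorescence at 544/590 nm. IC50 and IC90 from percent growth versus concentration.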

[9] = test system: Plasmodium falciparum; assay: Anti-infective activity against Plasmodium falciparum D6 infected red blood cells up to 4.76 ug/mL; format: functional
[10] = test system: Plasmodium falciparum; assay: Anti-infective activity against Plasmodium falciparum W2 in erythrocytes up to 4.76 ug/mL; format: functional, organism-based

Compound	MIC [1] [µg/mL]	IC50 [2] [µg/mL]	MIC [3] [µg/mL]	IC50 [4] [µg/mL]	MIC [5] [µg/mL]	IC50 [6] [µg/mL]	IC50 [7] [µg/mL]	IC50 [1] [µg/mL]	IC50 [8] [µg/mL]	Activity [9]	Activity [10]	IC50 [5] [µg/mL]
C[n+]1cccc2sc3ccccc3c21.[I-]	> 20	> 20	> 20	> 23.8	> 20	1.2	1.5	–	–	–	–	–
C[n+]1c2ccccc2cc2oc3ccccc3c21.[I-]	–	> 20	> 20	> 23.8	> 20	0.28	0.28	15	2.2	–	–	–
O=C(O)c1cn(C2CC2)c2cc(N3CCNCC3)c(F)cc2c1=O [CIPROFLOXACIN]	–	0.35 (≈ 1.06 µM)	–	–	–	–	–	–	–	–	–	–
C[n+]1c2ccc(Cl)cc2cc2sc3ccccc3c21.[I-]	4	> 20	2	> 23.8	15	2.8	4	–	0.42	–	–	–
C[n+]1c2ccccc2cc2[nH]c3ccccc3c21.[I-] [CRYPTOLEPTINE IODIDE]	> 20	15	2	3.2	–	0.35	0.18	–	0.23	–	–	–
C[n+]1cccc2sc3ccc([N+](=O)[O-])cc3c21.[I-]	> 20	> 20	> 20	> 23.8	> 20	0.46	0.4	–	> 40	–	–	–
C[C@@H]1CC[C@H]2[C@@H](C)C(=O)O[C@@H]3O[C@@]4(C)CC[C@@H]1[C@]32OO4 [ARTEMISININ]	–	–	–	> 4.7	–	0.02 (≈ 0.0708 µM)	0.02 (≈ 0.0708 µM)	–	–	–	–	–
CN(C)c1ccc2sc3ccc[n+](C)c3c2c1	> 20	15	> 20	> 23.8	> 20	0.2	0.18	–	3	–	–	–
CCN(CC)CCCC(C)Nc1ccnc2cc(Cl)ccc12 (centres undefined) [CHLOROQUINE]	–	–	–	> 4.7	–	–	0.02 (≈ 0.0625 µM)	–	–	–	–	–
[I-].c1ccc(CCCCC[n+]2cccc3sc4ccccc4c32)cc1	20	1.5	> 20	20	20	0.22	0.27	–	1.2	–	–	–
C[C@@H]1[C@H](O)[C@@H](C)/C=C/C=C/C=C/C=C/C=C/C=C/C=C/[C@H](O[C@@H]2O[C@H](C)[C@@H](O)[C@H](N)[C@@H]2O)C[C@@H]2O[C@](O)(C[C@@H](O)C[C@@H](O)[C@H](O)CC[C@@H](O)C[C@@H](O)CC(=O)O[C@H]1C)C[C@H](O)[C@H]2C(=O)O [AMPHOTERICIN B]	–	–	0.25 (≈ 0.271 µM)	–	0.95 (≈ 1.03 µM)	–	–	0.85 (≈ 0.92 µM)	–	–	–	–
C[n+]1c2ccc(C(N)=O)cc2cc2sc3ccccc3c21.[I-]	> 20	> 20	> 20	> 23.8	> 20	–	–	–	40	inactive	inactive	–
N=C(N)c1ccc(OCCCCCOc2ccc(C(=N)N)cc2)cc1 [PENTAMIDINE]	–	–	–	–	–	–	–	–	0.7 (≈ 2.06 µM)	–	–	–
C[n+]1c2ccccc2cc2sc3ccccc3c21.[I-]	> 20	> 20	–	> 23.8	–	2	1.6	–	0.35	–	–	–
C[n+]1c2ccc(C(=O)O)cc2cc2sc3ccccc3c21.[I-]	10	20	> 20	7	> 20	4.5	–	–	0.39	inactive	–	–
C[n+]1c2ccc(C#N)cc2cc2sc3ccccc3c21.[I-]	20	> 20	> 20	> 23.8	> 20	–	–	–	2.6	inactive	inactive	–
COc1ccc2c(c1)cc1sc3ccccc3c1[n+]2C.[I-]	20	> 20	> 20	> 23.8	–	0.74	0.74	–	0.6	–	–	8
C[n+]1c2ccccc2cc2sc3ccccc3c21.O=S(=O)([O-])C(F)(F)F	–	15	10	> 23.8	> 20	0.3	0.34	6.5	0.27	–	–	–
C[n+]1c2c(cc3ccccc31)Cc1ccccc1-2.[I-]	> 20	> 20	> 20	–	> 20	–	–	–	–	–	–	–

Reference: ChEMBL document CHEMBL1145530, “Synthesis and evaluation of isosteres of N-methyl indolo[3,2-b]-quinoline (cryptolepine) as new antiinfective agents” (Bioorg Med Chem, 2007)
